Measurements: ChEMBL document CHEMBL1156239, “Synthesis, anticonvulsant and antimicrobial activities of some new 2-acetylnaphthalene derivatives” (Bioorg Med Chem, 2010)
Converted amounts (≈) assume the structure as drawn. The source made the active and inactive calls. The calls are words filed in the database; no cut-off is given here.

Experiments:
Mus musculus [1] = assay: Neurotoxicity in CF1 mouse assessed as hyperactivity at 300 mg/kg, ip after 0.5 hrs by rotarod test; format: toxicity, organism-based; parameters: dose 300 mg/kg, route intraperitoneal; conditions: in vivo
Mus musculus [2] = assay: Anticonvulsant activity in CF1 mouse assessed as time to peak effect for inhibition of maximal electroshock-induced seizures at 70 mg/kg, ip; format: functional; conditions: route intraperitoneal
Rattus norvegicus [3] = assay: Neurotoxicity in Sprague-Dawley rat assessed as time to peak effect at 10 to 30 mg/kg, ip after 0.25 to 4 hrs by rotarod test; format: toxicity, organism-based; parameters: route intraperitoneal; conditions: in vivo
Rattus norvegicus [4] = assay: Neurotoxicity in Sprague-Dawley rat at 30 mg/kg, ip after 2 hrs by rotarod test; format: toxicity, organism-based; parameters: dose 30 mg/kg, route intraperitoneal; conditions: in vivo
Rattus norvegicus [5] = assay: Neurotoxicity in Sprague-Dawley rat at 30 mg/kg, ip after 0.5 hrs by rotarod test; format: toxicity, organism-based; parameters: dose 30 mg/kg, route intraperitoneal; conditions: in vivo
Candida parapsilosis = assay: Antifungal activity against Candida parapsilosis ATCC 22019 after 48 hrs by broth microdilution method; format: functional; conditions: Lodderomyces parapsilosis, ATCC 22019, 48 h
Mus musculus [6] = assay: Anticonvulsant activity in CF1 mouse assessed as inhibition of maximal electroshock-induced seizures at 100 mg/kg, ip after 0.5 hrs; format: functional, organism-based; parameters: dose 100 mg/kg
How it was run: (§1)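 Male albino CF#1 mice (18–25.5 g), compound suspended in 0.5% methylcellulose, given ip 0.5 h or 4 h before test. Eyes treated with 0.5% tetracaine HCl in saline; corneal-type MES at 60 Hz, 50 mA for 0.2 s; protection scored as animals protected/tested.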

Mus musculus [7] = assay: Neurotoxicity in CF1 mouse at 100 mg/kg, ip after 4 hrs by rotarod test; format: toxicity, organism-based; parameters: dose 100 mg/kg, route intraperitoneal; conditions: in vivo
How it was run: (§2)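 Male albino CF#1 mice (18–25.5 g) dosed ip with compound suspended in 0.5% methylcellulose, 0.5 h or 4 h before testing; neurotoxicity assessed by rotarod, scored as number toxic/number tested.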

Rattus norvegicus [8] = assay: Anticonvulsant activity in Sprague-Dawley rat assessed as inhibition of maximal electroshock-induced seizures at 30 mg/kg, po after 2 hrs; format: functional, organism-based; parameters: dose 30 mg/kg
How it was run: (§3)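 Male albino Sprague-Dawley rats (105–130 g) given a single oral 30 mg/kg dose suspended in 0.5% methylcellulose; MES (60 Hz, 150 mA, 0.2 s, tetracaine-anesthetized eyes) at 0.25, 0.5, 1, 2 and 4 h; 4 rats per time point; scored protected/tested.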

Rattus norvegicus [9] = assay: Neurotoxicity in Sprague-Dawley rat assessed as time to peak effect at 50 mg/kg, ip after 2 to 6 hrs by rotarod test; format: toxicity, organism-based; parameters: dose 50 mg/kg, route intraperitoneal; conditions: in vivo
Rattus norvegicus [10] = assay: Anticonvulsant activity in Sprague-Dawley rat assessed as time to peak effect for inhibition of maximal electroshock-induced seizures at 30 mg/kg, ip; format: functional; conditions: route intraperitoneal
Mus musculus [11] = assay: Neurotoxicity in CF1 mouse at 30 mg/kg, ip after 0.5 hrs by rotarod test; format: toxicity, organism-based; parameters: dose 30 mg/kg, route intraperitoneal; conditions: in vivo; how it was run: as §2
Rattus norvegicus [12] = assay: Neurotoxicity in Sprague-Dawley rat at 30 mg/kg, ip after 4 hrs by rotarod test; format: toxicity, organism-based; parameters: dose 30 mg/kg, route intraperitoneal; conditions: in vivo
Rattus norvegicus [13] = assay: Neurotoxicity in Sprague-Dawley rat assessed as time to peak effect at 75 mg/kg, ip by rotarod test; format: toxicity, organism-based; parameters: dose 75 mg/kg, route intraperitoneal; conditions: in vivo
Staphylococcus aureus = assay: Antibacterial activity against Staphylococcus aureus ATCC 25923 after 24 hrs by broth microdilution method; format: functional; conditions: ATCC 25923, 24 h
How it was run: (§4)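 Broth microdilution in Mueller Hinton broth; compound stocks in DMSO, diluted into test medium. Plates incubated at 35 °C and read visually after 24 h. MIC taken as lowest concentration preventing visible growth. Ampicillin reference.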

Mus musculus [14] = assay: Neurotoxicity in CF1 mouse assessed as time to peak effect muscle spasms at 150 mg/kg, ip by rotarod test; format: toxicity, organism-based, Muscle tissue; parameters: dose 150 mg/kg, route intraperitoneal; conditions: in vivo
Mus musculus [15] = assay: Anticonvulsant activity in CF1 mouse assessed as inhibition of maximal electroshock-induced seizures at 30 mg/kg, ip after 4 hrs; format: functional, organism-based; parameters: dose 30 mg/kg; how it was run: as §1
Enterococcus faecalis = assay: Antibacterial activity against Enterococcus faecalis ATCC 29212 after 24 hrs by broth microdilution method; format: functional; conditions: ATCC 29212, 24 h; how it was run: as §4
Pichia kudriavzevii = assay: Antifungal activity against Candida krusei ATCC 6258 after 48 hrs by broth microdilution method; format: functional; conditions: ATCC 6258, 48 h
Escherichia coli = assay: Antibacterial activity against Escherichia coli ATCC 25922 after 24 hrs by broth microdilution method; format: functional; conditions: ATCC 25922, 24 h; how it was run: as §4
Rattus norvegicus [16] = assay: Neurotoxicity in Sprague-Dawley rat at 30 mg/kg, ip after 0.25 hrs by rotarod test; format: toxicity, organism-based; parameters: dose 30 mg/kg, route intraperitoneal; conditions: in vivo
Mus musculus [17] = assay: Neurotoxicity in CF1 mouse assessed as time to peak effect at 150 mg/kg, ip after 1 to 2 hrs by rotarod test; format: toxicity, organism-based; parameters: dose 150 mg/kg, route intraperitoneal; conditions: in vivo
Rattus norvegicus [18] = assay: Neurotoxicity in ip dosed Sprague-Dawley rat after 0.5 hrs by rotarod test; format: toxicity, organism-based; conditions: in vivo
Rattus norvegicus [19] = assay: Neurotoxicity in Sprague-Dawley rat at 30 mg/kg, po after 2 hrs by rotarod test; format: toxicity, organism-based; parameters: dose 30 mg/kg, route oral; conditions: in vivo
Pseudomonas aeruginosa = assay: Antibacterial activity against Pseudomonas aeruginosa ATCC 27853 after 24 hrs by broth microdilution method; format: functional; conditions: ATCC 27853, 24 h; how it was run: as §4
Rattus norvegicus [20] = assay: Anticonvulsant activity in Sprague-Dawley rat assessed as inhibition of maximal electroshock-induced seizures at 30 mg/kg, po after 0.25 hrs; format: functional, organism-based; parameters: dose 30 mg/kg; how it was run: as §3
Rattus norvegicus [21] = assay: Neurotoxicity in Sprague-Dawley rat at 30 mg/kg, po after 0.25 hrs by rotarod test; format: toxicity, organism-based; parameters: dose 30 mg/kg, route oral; conditions: in vivo
Mus musculus [22] = assay: Neurotoxicity in CF1 mouse at 30 mg/kg, ip after 4 hrs by rotarod test; format: toxicity, organism-based; parameters: dose 30 mg/kg, route intraperitoneal; conditions: in vivo; how it was run: as §2
Rattus norvegicus [23] = assay: Anticonvulsant activity in rat assessed as inhibition of hippocampal kindle-stimulated seizures at 300 mg/kg, ip; format: functional, organism-based; parameters: dose 300 mg/kg; conditions: Hippocampus
How it was run: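 Hippocampal kindled rat model; single animal given 300 mg/kg ip.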

[24] = Therapeutic index, ratio of TD50 for CF1 mouse to ED50 for CF1 mouse
How it was run: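 Ratio of TD50 to ED50, both from ip dosing at the time of peak effect, with groups of at least 8 per dose and Finney probit analysis. […] Toxicity was read by rotarod in mice and by positional sense, gait and stance in rats.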

Mus musculus [25] = assay: Anticonvulsant activity in CF1 mouse assessed as inhibition of maximal electroshock-induced seizures at 30 mg/kg, ip after 0.5 hrs; format: functional, organism-based; parameters: dose 30 mg/kg; how it was run: as §1
Rattus norvegicus [26] = assay: Neurotoxicity in Sprague-Dawley rat at 30 mg/kg, po after 4 hrs by rotarod test; format: toxicity, organism-based; parameters: dose 30 mg/kg, route oral; conditions: in vivo
Mus musculus [27] = assay: Neurotoxicity in CF1 mouse assessed as time to peak effect for ability to grasp rotarod at 150 mg/kg, ip by rotarod test; format: toxicity, organism-based; parameters: dose 150 mg/kg, route intraperitoneal; conditions: in vivo
Mus musculus [28] = assay: Anticonvulsant activity in CF1 mouse assessed as inhibition of maximal electroshock-induced seizures at 300 mg/kg, ip after 4 hrs; format: functional, organism-based; parameters: dose 300 mg/kg; how it was run: as §1
Mus musculus [29] = assay: Anticonvulsant activity in ip dosed CF1 mouse assessed as inhibition of maximal electroshock-induced seizures after 0.5 hrs; format: functional
Rattus norvegicus [30] = assay: Anticonvulsant activity in ip dosed Sprague-Dawley rat assessed as inhibition of maximal electroshock-induced seizures after 0.5 hrs; format: functional
Mus musculus [31] = assay: Anticonvulsant activity in ip dosed CF1 mouse assessed as inhibition of ScM-induced seizures after 5 hrs; format: functional
Mus musculus [32] = assay: Neurotoxicity in CF1 mouse assessed as mortality at 300 mg/kg, ip after 4 hrs by rotarod test; format: toxicity, organism-based; parameters: dose 300 mg/kg, route intraperitoneal; conditions: in vivo
How it was run: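 Male albino CF#1 mice (18–25.5 g), free access to food and water except during testing, under NINDS Anticonvulsant Screening Program procedures. Compounds were suspended in 0.5% methylcellulose and given ip. Neurotoxicity was scored by rotarod 0.5 h and 4 h after dosing, at screening doses of 30, 100 or 300 mg/kg. Results are reported as affected/tested animals.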

CC(C)CC(=O)OC(Cn1ccnc1)c1ccc2ccccc2c1 (stereo not drawn)
Activity (Mus musculus [1]): Toxic
Time (Mus musculus [2]): 0.5 h
Activity (Rattus norvegicus [3]): Non-toxic
Activity (Rattus norvegicus [4]): Non-toxic
Activity (Rattus norvegicus [5]): Non-toxic
MIC (Candida parapsilosis): 64 µg/mL (≈ 199 µM)
inhibition (Mus musculus [6]): Active
Activity (Mus musculus [7]): Non-toxic
inhibition (Rattus norvegicus [8]): inactive
Activity (Rattus norvegicus [9]): Non-toxic
Time (Rattus norvegicus [10]): 0.5 h
Activity (Mus musculus [11]): Non-toxic
Activity (Rattus norvegicus [12]): Non-toxic
Time (Rattus norvegicus [13]): 0.5 h
MIC (Staphylococcus aureus): 8 µg/mL (≈ 24.8 µM)
Time (Mus musculus [14]): 0.25 h
inhibition (Mus musculus [15]): inactive
MIC (Enterococcus faecalis): 64 µg/mL (≈ 199 µM)
MIC (Pichia kudriavzevii): 128 µg/mL (≈ 397 µM)
MIC (Escherichia coli): > 1020 µg/mL
Activity (Rattus norvegicus [16]): Non-toxic
Activity (Mus musculus [17]): Not Active
ED50 (Rattus norvegicus [18]): 56.36 mg/kg
Activity (Rattus norvegicus [19]): Non-toxic
MIC (Pseudomonas aeruginosa): > 1020 µg/mL
inhibition (Rattus norvegicus [20]): inactive
Activity (Rattus norvegicus [21]): Non-toxic
Activity (Mus musculus [22]): Non-toxic
inhibition (Rattus norvegicus [23]): inactive
selectivity ratio [24]: 3.22
inhibition (Mus musculus [25]): inactive
Activity (Rattus norvegicus [26]): Non-toxic
Time (Mus musculus [27]): 0.25 h
inhibition (Mus musculus [28]): Active
ED50 (Mus musculus [29]): 38.5 mg/kg
ED50 (Rattus norvegicus [30]): 20.4 mg/kg
ED50 (Mus musculus [31]): > 138 mg/kg
Activity (Mus musculus [32]): Toxic
